Laboratory results from ChEMBL document CHEMBL4406821, “Novel dual inhibitors targeting CDK4 and VEGFR2 synergistically suppressed cancer progression and angiogenesis” (Eur J Med Chem, 2019).
Activity calls are given as the source filed them. The calls are words filed in the database; no cut-off is given here.

Tests used:
[1] = tested on: SiHa; assay: Antitumor activity against human SiHa cells xenografted in NOD/SCID BALB/c mouse assessed as tumor growth inhibition at 40 mg/kg, po administered for 21 days; type: functional, organism-based
[2] = tested on: T47D; assay: Antiproliferative activity against human T47D cells assessed as reduction in cell viability at 40 nM incubated for 48 hrs by EdU staining based laser scanning confocal microscopy; type: functional
Procedure, shortened: (§1)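 Cells, 5×10^4, were seeded in 24-well plates and treated for 48 h. They were then labeled using an EdU Apollo 488 imaging kit with Hoechst 33342 nuclear stain and imaged by laser scanning confocal microscopy. Percent EdU-positive cells = EdU-positive/Hoechst-stained × 100%.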

[3] = tested on: T47D; assay: Induction of apoptosis in human T47D cells assessed as increase in early apoptotic cells at 20 to 40 nM incubated for 48 hrs by annexin V FITC and propidium iodide staining based flow cytometry; type: functional, cell-based
Procedure, shortened: (§2)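 Annexin V-FITC/PI double staining with flow-cytometric readout. MDA-MB-231, T-47D, SiHa and HeLa cells were treated with graded concentrations for 48 h. MDA-MB-231 and T-47D were grown in DMEM and SiHa in 1640 medium, each with 10% FBS and 1% penicillin/streptomycin at 37°C under 5% CO2. Early- and late-stage apoptotic fractions were scored.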

[4] = biological target: Macrophage-stimulating protein receptor (Homo sapiens) (UniProt Q04912); assay: Inhibition of recombinant human RON (983 to end residues) at 1 uM using GGMEDIYFEFMGGKKK as substrate incubated for 40 mins in presence of [gamma-33P]-ATP by scintillation counting method relative to control
[5] = tested on: MDA-MB-231; assay: Inhibition of colony formation in human MDA-MB-231 cells at 20 to 40 nM incubated for 5 days by crystal violet staining based light microscopy; type: functional, cell-based
Procedure, shortened: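 4 × 10^3 cells per well were cultured with graded concentrations for 5 days. Cells were then fixed with 20% methanol, stained with 0.5% crystal violet and photographed by light microscopy.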

[6] = tested on: T47D; assay: Induction of apoptosis in human T47D cells assessed as increase in late apoptotic cells at 20 to 40 nM incubated for 48 hrs by annexin V FITC and propidium iodide staining based flow cytometry; type: functional, cell-based; procedure, shortened: as §2
[7] = biological target: Serine/threonine-protein kinase SBK1 (Homo sapiens) (UniProt Q52WX2); assay: Inhibition of recombinant human full length SBK1 at 1 uM using KKLRRTLSVA as substrate incubated for 40 mins in presence of [gamma-33P]-ATP by scintillation counting method relative to control
Serine/threonine-protein kinase SBK1 (Homo sapiens), sequence (Q52WX2 whole entry): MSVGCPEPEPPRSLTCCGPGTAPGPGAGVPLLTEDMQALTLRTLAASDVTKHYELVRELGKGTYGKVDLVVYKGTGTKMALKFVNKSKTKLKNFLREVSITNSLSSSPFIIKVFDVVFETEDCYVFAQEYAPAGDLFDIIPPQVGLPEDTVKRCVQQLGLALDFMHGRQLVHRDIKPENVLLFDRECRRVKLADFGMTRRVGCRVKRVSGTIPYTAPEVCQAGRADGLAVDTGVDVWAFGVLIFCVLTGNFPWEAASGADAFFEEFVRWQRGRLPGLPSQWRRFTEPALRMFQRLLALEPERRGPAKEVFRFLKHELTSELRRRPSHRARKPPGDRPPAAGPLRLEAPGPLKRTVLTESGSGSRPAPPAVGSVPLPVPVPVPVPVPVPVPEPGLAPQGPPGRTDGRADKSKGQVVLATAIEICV

[8] = tested on: SiHa; assay: Induction of apoptosis in human SiHa cells assessed as increase in late apoptotic cells at 20 to 40 nM incubated for 48 hrs by annexin V FITC and propidium iodide staining based flow cytometry; type: functional, cell-based; procedure, shortened: as §2
[9] = biological target: Cytoplasmic tyrosine-protein kinase BMX (Homo sapiens) (UniProt P51813); assay: Inhibition of recombinant full length human BMX at 1 uM using poly(Glu, Tyr) 4:1 as substrate incubated for 40 mins in presence of [gamma-33P]-ATP by scintillation counting method relative to control
Procedure, shortened: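 Kinase panel profiling at 1 μM performed by Eurofins KinaseProfiler; percent inhibition reported as mean of two independent experiments.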

[10] = biological target: Testis-specific serine/threonine-protein kinase 4 (Homo sapiens) (UniProt Q6SA08); assay: Inhibition of recombinant human full length TSSK4 at 1 uM using KKLNRTLSFAEPG as substrate incubated for 40 mins in presence of [gamma-33P]-ATP by scintillation counting method relative to control
Testis-specific serine/threonine-protein kinase 4 (Homo sapiens), sequence (Q6SA08 whole entry): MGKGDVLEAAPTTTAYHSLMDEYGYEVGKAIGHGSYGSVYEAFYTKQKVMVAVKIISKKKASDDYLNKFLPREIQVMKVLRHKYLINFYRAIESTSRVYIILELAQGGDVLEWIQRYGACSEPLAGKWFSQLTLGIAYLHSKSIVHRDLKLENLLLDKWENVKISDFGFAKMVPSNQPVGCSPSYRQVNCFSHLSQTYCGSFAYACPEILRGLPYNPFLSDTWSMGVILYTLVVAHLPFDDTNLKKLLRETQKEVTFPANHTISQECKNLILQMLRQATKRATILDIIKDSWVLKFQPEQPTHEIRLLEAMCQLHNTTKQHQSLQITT
Procedure, shortened: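 Single-point inhibition at 1 uM measured in a commercial kinase profiling panel (KinaseProfiler); each value is the mean of two independent experiments.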

[11] = VRT (0 to t) in Sprague-Dawley rat at 10 mg/kg, po by HPLC-MS analysis; type: ADME, organism-based; conditions: in vivo
[12] = biological target: Ephrin type-B receptor 1 (Homo sapiens) (UniProt P54762); assay: Inhibition of recombinant human EPhB1 (564 to end residues) at 1 uM using KVEKIGEGTYGVVYK as substrate incubated for 40 mins in presence of [gamma-33P]-ATP by scintillation counting method relative to control
[13] = biological target: Serine/threonine-protein kinase/endoribonuclease IRE1 (Homo sapiens) (UniProt O75460); assay: Inhibition of recombinant human IRE1 (465 to end residues) at 1 uM using myelin basic protein as substrate incubated for 40 mins in presence of [gamma-33P]-ATP by scintillation counting method relative to control
Serine/threonine-protein kinase/endoribonuclease IRE1 (Homo sapiens), sequence (O75460 19-977 limits assumed): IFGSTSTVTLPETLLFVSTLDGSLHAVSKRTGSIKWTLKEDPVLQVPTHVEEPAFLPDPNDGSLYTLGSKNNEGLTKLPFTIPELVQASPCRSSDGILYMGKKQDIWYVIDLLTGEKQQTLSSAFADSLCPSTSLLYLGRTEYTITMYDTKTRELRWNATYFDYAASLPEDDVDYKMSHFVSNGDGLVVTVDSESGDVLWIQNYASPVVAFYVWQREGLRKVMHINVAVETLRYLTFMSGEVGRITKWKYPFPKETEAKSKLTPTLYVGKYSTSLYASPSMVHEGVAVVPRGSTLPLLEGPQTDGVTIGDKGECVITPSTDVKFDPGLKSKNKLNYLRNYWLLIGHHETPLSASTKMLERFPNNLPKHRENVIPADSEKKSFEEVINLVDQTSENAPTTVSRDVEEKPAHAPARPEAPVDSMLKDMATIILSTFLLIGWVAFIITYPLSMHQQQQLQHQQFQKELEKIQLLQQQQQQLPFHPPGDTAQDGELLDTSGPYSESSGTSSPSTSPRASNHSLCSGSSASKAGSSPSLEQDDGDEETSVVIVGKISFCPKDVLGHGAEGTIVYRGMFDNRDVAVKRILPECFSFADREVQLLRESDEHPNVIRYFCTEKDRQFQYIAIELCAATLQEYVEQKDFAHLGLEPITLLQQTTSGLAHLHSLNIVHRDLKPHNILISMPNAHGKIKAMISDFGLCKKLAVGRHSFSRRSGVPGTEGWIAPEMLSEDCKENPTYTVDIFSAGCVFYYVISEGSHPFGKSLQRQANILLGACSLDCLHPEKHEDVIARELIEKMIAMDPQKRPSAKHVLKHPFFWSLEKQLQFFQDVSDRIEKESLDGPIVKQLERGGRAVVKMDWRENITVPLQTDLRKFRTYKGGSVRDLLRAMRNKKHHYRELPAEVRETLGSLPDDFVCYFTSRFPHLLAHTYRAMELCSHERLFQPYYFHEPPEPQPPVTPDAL

[14] = biological target: G protein-coupled receptor kinase 3 (Homo sapiens) (UniProt P35626); assay: Inhibition of recombinant human full length GRK3 at 1 uM using casein as substrate incubated for 40 mins in presence of [gamma-33P]-ATP by scintillation counting method relative to control
G protein-coupled receptor kinase 3 (Homo sapiens), sequence (P35626 whole entry): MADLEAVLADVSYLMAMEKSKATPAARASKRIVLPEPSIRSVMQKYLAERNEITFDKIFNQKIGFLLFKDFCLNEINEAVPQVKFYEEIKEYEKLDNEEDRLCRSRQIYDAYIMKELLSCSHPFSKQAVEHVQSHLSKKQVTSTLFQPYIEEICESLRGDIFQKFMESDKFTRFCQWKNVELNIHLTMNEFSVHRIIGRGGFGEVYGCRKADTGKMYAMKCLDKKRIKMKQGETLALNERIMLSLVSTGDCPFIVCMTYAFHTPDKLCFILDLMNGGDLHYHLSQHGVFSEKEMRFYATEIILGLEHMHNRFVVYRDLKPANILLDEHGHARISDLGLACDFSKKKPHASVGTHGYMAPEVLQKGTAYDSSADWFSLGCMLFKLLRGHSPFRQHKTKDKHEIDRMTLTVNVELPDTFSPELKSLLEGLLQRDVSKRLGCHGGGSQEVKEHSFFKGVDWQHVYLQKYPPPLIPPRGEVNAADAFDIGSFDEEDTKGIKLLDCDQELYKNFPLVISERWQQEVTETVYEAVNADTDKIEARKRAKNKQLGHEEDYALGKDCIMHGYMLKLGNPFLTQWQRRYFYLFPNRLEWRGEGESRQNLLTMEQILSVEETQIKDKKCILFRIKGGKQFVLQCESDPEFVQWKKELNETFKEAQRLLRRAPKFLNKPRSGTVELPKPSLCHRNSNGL

[15] = tested on: MDA-MB-231; assay: Antiproliferative activity against human MDA-MB-231 cells at 20 to 40 nM assessed as reduction in cell viability incubated for 48 hrs by EdU staining based laser scanning confocal microscopy; type: functional; procedure, shortened: as §1
[16] = biological target: Serine/threonine-protein kinase SIK2 (Homo sapiens) (UniProt Q9H0K1); assay: Inhibition of recombinant human SIK2 (1 to 276 residues) at 1 uM using KKKVSRSGLYRSPSMPENLNRPR as substrate incubated for 40 mins in presence of [gamma-33P]-ATP by scintillation counting method relative to control
Serine/threonine-protein kinase SIK2 (Homo sapiens), sequence (Q9H0K1 whole entry, looked up, the tested form may be a part): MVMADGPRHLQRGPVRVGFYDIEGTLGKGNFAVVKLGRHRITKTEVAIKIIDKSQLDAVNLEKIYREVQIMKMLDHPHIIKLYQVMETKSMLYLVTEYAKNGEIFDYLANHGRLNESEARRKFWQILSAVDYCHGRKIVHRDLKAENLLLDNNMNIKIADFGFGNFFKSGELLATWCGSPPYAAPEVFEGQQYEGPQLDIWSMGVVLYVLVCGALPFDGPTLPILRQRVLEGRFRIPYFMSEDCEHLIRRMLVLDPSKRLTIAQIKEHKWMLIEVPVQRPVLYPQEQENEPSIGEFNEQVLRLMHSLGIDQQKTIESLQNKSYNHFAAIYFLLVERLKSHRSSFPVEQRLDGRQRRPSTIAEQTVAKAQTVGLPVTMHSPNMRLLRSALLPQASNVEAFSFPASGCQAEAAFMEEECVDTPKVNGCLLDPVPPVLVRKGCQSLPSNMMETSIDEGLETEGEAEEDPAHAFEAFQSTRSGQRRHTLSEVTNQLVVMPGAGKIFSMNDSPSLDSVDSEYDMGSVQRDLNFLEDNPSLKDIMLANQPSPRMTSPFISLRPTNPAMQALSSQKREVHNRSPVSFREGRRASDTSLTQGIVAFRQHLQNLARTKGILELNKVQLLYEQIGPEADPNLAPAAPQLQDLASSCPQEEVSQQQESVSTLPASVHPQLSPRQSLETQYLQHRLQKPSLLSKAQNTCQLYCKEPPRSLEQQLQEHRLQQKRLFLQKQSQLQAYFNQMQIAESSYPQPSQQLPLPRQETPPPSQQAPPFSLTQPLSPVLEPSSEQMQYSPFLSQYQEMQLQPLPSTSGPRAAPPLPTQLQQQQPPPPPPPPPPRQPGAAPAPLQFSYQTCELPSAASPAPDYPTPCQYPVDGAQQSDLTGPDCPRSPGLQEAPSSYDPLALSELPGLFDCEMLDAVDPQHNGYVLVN

[17] = biological target: RAC-beta serine/threonine-protein kinase (Homo sapiens) (UniProt P31751); assay: Inhibition of recombinant human PKBbeta (120 to end residues) at 1 uM using GRPRTSSFAEGKK as substrate incubated for 40 mins in presence of [gamma-33P]-ATP by scintillation counting method relative to control
RAC-beta serine/threonine-protein kinase (Homo sapiens), sequence (P31751 whole entry): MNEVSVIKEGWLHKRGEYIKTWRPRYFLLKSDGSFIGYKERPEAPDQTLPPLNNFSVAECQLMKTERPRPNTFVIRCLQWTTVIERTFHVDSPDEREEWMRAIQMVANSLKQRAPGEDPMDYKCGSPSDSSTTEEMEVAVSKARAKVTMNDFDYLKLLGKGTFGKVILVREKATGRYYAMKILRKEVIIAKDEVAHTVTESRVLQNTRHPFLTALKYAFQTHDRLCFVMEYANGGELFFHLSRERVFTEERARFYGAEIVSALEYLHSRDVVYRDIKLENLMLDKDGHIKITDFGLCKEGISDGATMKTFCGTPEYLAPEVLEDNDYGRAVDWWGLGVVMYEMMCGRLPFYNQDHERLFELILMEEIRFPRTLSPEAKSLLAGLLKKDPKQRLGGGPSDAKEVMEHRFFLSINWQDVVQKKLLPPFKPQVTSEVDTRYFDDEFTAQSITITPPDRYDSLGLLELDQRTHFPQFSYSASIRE
Procedure, shortened: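 Tested at a single 1 uM in an outsourced commercial kinase-profiling panel, read as percent inhibition. Each value is the mean of two independent experiments.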

[18] = tested on: Epidermal growth factor receptor (Homo sapiens), P00533 [L861Q]; assay: Inhibition of recombinant human EGFR L861Q mutant (696 to end residues) at 1 uM using poly(Glu, Tyr) 4:1 as substrate incubated for 40 mins in presence of [gamma-33P]-ATP by scintillation counting method relative to control
Epidermal growth factor receptor (Homo sapiens), P00533 [L861Q], sequence (P00533 whole entry L861Q): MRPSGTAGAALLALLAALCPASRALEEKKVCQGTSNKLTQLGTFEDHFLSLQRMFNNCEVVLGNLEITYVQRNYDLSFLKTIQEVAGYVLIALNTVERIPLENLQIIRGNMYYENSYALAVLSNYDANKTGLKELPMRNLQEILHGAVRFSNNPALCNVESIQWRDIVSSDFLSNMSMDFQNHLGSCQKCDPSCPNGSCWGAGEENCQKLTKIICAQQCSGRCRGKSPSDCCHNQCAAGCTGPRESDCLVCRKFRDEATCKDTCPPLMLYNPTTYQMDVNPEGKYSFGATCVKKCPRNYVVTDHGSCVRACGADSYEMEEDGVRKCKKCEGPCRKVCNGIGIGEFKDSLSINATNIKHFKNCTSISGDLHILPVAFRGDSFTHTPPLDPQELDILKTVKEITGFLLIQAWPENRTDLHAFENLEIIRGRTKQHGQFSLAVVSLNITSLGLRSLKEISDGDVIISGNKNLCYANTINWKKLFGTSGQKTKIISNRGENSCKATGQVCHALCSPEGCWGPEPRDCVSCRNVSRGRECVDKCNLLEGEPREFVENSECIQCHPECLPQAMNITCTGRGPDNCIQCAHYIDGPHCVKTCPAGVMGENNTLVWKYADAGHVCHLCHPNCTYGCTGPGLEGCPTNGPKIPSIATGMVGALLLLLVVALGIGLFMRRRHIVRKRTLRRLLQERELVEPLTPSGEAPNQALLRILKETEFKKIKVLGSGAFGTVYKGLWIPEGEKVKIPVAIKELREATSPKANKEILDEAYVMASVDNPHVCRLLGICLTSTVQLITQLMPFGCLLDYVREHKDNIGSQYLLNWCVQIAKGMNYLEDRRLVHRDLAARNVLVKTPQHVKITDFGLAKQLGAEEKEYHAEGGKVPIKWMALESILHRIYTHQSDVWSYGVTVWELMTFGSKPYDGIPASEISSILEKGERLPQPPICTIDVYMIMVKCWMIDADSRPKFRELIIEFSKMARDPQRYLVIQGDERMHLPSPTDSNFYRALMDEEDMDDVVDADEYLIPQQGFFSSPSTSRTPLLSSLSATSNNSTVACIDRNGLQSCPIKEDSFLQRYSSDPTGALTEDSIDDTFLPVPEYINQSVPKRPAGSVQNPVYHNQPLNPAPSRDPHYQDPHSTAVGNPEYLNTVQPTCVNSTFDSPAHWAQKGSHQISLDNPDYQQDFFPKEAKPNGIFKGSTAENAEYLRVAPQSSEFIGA

[19] = biological target: PI3-kinase p110-delta/p85-alpha (Homo sapiens) (UniProt P27986+O00329); assay: Inhibition of recombinant human full length PI3K p110delta/p85alpha at 1 uM using phosphatidylinositol-4, 5-bisphosphate as substrate incubated for 40 mins in presence of [gamma-33P]-ATP by scintillation counting method relative to control; type: protein-complex assay
[20] = Toxicity in NOD/SCID BALB/c mouse xenografted with human SiHa cells assessed as toxic effects in kidney at 40 mg/kg, po administered for 48 hrs by hematoxylin and eosin staining method; type: organism-based; conditions: in vivo
[21] = Cmax in Sprague-Dawley rat at 10 mg/kg, iv by HPLC-MS analysis; type: ADME, organism-based; parameters: dose 10 mg/kg, route intravenous; conditions: in vivo
Procedure, shortened: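 Rats fitted with jugular vein catheters for serial blood sampling. Compound dissolved in saline with 5% (v/v) DMSO and given as a single 10 mg/kg dose iv or po after an overnight fast, n = 5 per group. Plasma isolated at once and measured by HPLC with tandem MS detection. Parameters derived by noncompartmental fitting.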

COc1cc2nccc(Oc3ccc(NC(=O)C4(C(=O)Nc5ccc(F)cc5)CC4)cc3)c2cc1OC [CABOZANTINIB]
TGI [1]: Active
inhibition [2]: Active

Cc1ccc(NC(=O)C2(C(=O)Nc3ccc(Nc4ncc(F)c(-c5cc(F)c6nc(C)n(C(C)C)c6c5)n4)cc3)CC2)cc1
Activity [3]: Active
inhibition [4]: 54%
inhibition [5]: Active
Activity [6]: Active
inhibition [7]: 13%
Activity [8]: Active
inhibition [9]: 59%
inhibition [10]: 0%
VRT(t) [11]: 7 h
inhibition [12]: 66%
inhibition [13]: 33%
inhibition [14]: 10%
inhibition [15]: Active
inhibition [16]: 43%
inhibition [17]: 0%
inhibition [18]: 34%
inhibition [19]: 12%
Activity [20]: Non-Toxic
Cmax [21]: 7000 ng/mL
